Experiments:
J774 = test: Cytotoxicity against mouse J774 cells assessed as cell viability after 48 hrs by resazurin assay; type: cell-based; conditions: J774, 48 h
Summary of the method: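 J774 macrophages grown in RPMI 1640 with 10% heat-inactivated FBS, penicillin and streptomycin at 37 °C, 5% CO2, and harvested pre-confluence with trypsin. Seeded at 5x10^4 cells/well and left to attach 24 h. Exposed to a range of drug concentrations for 48 h. Resazurin solution (2 mM stock, in PBS pH 7) added for 3 h. Absorbance read at 490 and 595 nm with background subtracted. Triplicates; %C and IC50 calculated.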

Trypanosoma cruzi = test: Trypanosomicidal activity against epimastigote stage of Trypanosoma cruzi CL-B5 after 72 hrs by beta-galactosidase reporter gene assay; type: functional, organism-based; conditions: CL-B5, 72 h
Summary of the method: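 Epimastigotes from cultures not yet in stationary phase, seeded at 2 x 10^5/mL with drugs at 28 °C for 72 h. CPRG then added (200 µM final) for 6 h at 37 °C and absorbance read at 595 nm. Each concentration tested in triplicate, two independent experiments; IC50 and AE% calculated.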

[1] = Selectivity ratio of IC50 for mouse J774 cells to IC50 for epimastigote stage of Trypanosoma cruzi CL-B5; type: ADME, cell-based; conditions: J774 cells versus Trypanosoma cruzi CL-B5 epimastigotes, read-out: Ratio IC50

Row | SMILES | IC50 (J774) [µM] | IC50 (Trypanosoma cruzi) [µM] | selectivity ratio [1]
1 | Oc1ccc(CCc2ccccc2)cc1 | 407 | 123 | 3.3
2 | COc1ccc(OC)c(CCc2ccccc2)c1 | > 256 | 46.5 | 5.5
3 | COc1ccc(OC)c(C(=O)O)c1 | > 256 | > 256 | 
4 | COc1ccc(OC)c(CO)c1 | > 256 | > 256 | 
5 | C=Cc1cc(OC)ccc1OC | > 256 | > 256 | 
6 | O=C(O)c1cc(O)ccc1O [GENTISIC ACID] | > 256 | > 256 | 
7 | Oc1ccc(O)cc1 [HYDROQUINONE] | 123 | 19.5 | 6.3
8 | Oc1ccc(CCc2cccc(O)c2)cc1 [LUNULARIN] | > 512 | 152 | 3.4
9 | COC(=O)c1cc(O)ccc1O [METHYL 2,5-DIHYDROXYBENZOATE] | > 256 | 98 | 2.6
10 | COC(=O)c1cc(O)cc(O)c1 [METHYL 3,5-DIHYDROXYBENZOATE] | > 256 | > 256 | 

Source: ChEMBL document CHEMBL3414428, “Bond-based bilinear indices for computational discovery of novel trypanosomicidal drug-like compounds through virtual screening” (Eur J Med Chem, 2015)
